Key:
DfrB1 [1] = biological target: T1, DfrB1 (Escherichia coli, UniProt P00383); experiment: DfrB1 inhibition, spectrophotometric kinetic assay; type: biochemical; details: for IC50: DfrB1 IC50, pH 7; for fold change of DfrB1 Ki relative to 1: greater Ki / weaker than 1; for inhibition of DfrB1 (in words): at the highest concentration that could be assayed; for Hill coefficient: DfrB1 inhibition, Hill plot
T1 sequence (P00383 1-78): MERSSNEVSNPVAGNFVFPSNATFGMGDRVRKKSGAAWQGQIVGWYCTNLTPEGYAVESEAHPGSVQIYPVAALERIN

hDfr = biological target: T2, hDfr (Homo sapiens, UniProt P00374); experiment: human Dfr inhibition, kinetic assay; type: biochemical; details: for inhibition of hDfr (in words): selectivity
T2 sequence (P00374 1-187): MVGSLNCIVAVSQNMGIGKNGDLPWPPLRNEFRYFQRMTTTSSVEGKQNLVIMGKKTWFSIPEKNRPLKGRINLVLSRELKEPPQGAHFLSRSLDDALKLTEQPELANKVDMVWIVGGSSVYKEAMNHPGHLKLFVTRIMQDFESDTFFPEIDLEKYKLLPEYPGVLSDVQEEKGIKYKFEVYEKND
Outline: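 His6-tagged human Dfr, purified by nickel affinity (stepwise imidazole in 0.1 M potassium phosphate, pH 8.0), then gel filtration in 0.1 M potassium phosphate, pH 7.5. Protein quantified by Bio-Rad assay. Kinetic assay at pH 7. Test compound tested up to the highest concentration that absorbance and precipitation allowed. IC50 determined per earlier method, with Ki calculated from IC50.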

[2] = Solubility limit in assay medium; type: physicochemical; details: 10% DMSO, aqueous with cosolvent or surfactant or cyclodextrin
apo-DfrB1 = details: read-out: Kd1; binding on the apo-DfrB1; cited from earlier work
DfrB4 = biological target: T3, DfrB4 (Escherichia coli, UniProt Q8VNN1); experiment: DfrB4 inhibition, kinetic assay; type: biochemical
T3 sequence (Q8VNN1 1-78): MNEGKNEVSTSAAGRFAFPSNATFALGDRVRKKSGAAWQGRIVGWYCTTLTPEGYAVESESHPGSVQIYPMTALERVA

DfrB1 [3] = biological target: T1, DfrB1; details: DfrB1 substrate KM; cited from earlier work
E. coli expressing DfrB4 = details: highest TMP concentration dissolved in the medium, 600 μg/mL; cited from earlier work

Compound	Ki (DfrB1 [1])	IC50 (DfrB1 [1])	IC50 (hDfr)	Ki (DfrB4)	further results
O=C(O)c1ccc2[nH]c(-c3cccc(OCC(O)COc4cccc(-c5nc6cc(C(=O)O)ccc6[nH]5)c4)c3)nc2c1 [Compound 19]	12 ± 3 µM	400 ± 100 µM	> 500 µM		fold change of DfrB1 Ki relative to 1 (DfrB1 [1]): 3 fold
O=C(O)CCc1ccc(OCCCCOc2ccc(CCC(=O)O)cc2)cc1 [Compound 17]		> 200 µM			inhibition of DfrB1 (in words) (DfrB1 [1]): No inhibition was observed
O=C(O)Cc1ccc(OCCCCCCOc2ccc(CC(=O)O)cc2)cc1 [Compound 16]		> 500 µM			inhibition of DfrB1 (in words) (DfrB1 [1]): No inhibition was observed
O=C(O)c1ccc2nc(-c3ccc(OCCCOc4ccc(-c5nc6ccc(C(=O)O)cc6[nH]5)cc4Br)c(Br)c3)[nH]c2c1 [Compound 21]	1.7 ± 0.6 µM	60 ± 20 µM	> 400 µM		
O=C(O)c1ccc2[nH]c(-c3ccc(OCc4ccc(COc5ccc(-c6nc7cc(C(=O)O)ccc7[nH]6)cc5)cc4)cc3)nc2c1 [Compound 11]	6.1 µM		> 100 µM		inhibition of hDfr (in words) (hDfr): did not inhibit; solubility [2]: ≤ 100 µM
Nc1nc(=O)c2c([nH]1)NCC(CNc1ccc(C(=O)N[C@@H](CCC(=O)O)C(=O)O)cc1)=N2 [DHF, dihydrofolate]					Kd (apo-DfrB1): 120 µM
O=C(O)c1ccc2nc(-c3ccc(OCCC(O)COc4ccc(-c5nc6ccc(C(=O)O)cc6[nH]5)cc4Br)c(Br)c3)[nH]c2c1 (stereo not shown) [Compound 20b]	2.6 ± 0.7 µM	80 ± 20 µM	> 400 µM	3.7 ± 0.7 µM	
O=C(O)c1ccc2cc(-c3ccc(OCCCCCCCCOc4ccc(-c5ccc6cc(C(=O)O)ccc6c5)cc4)cc3)ccc2c1 [Compound 18]		> 200 µM			inhibition of DfrB1 (in words) (DfrB1 [1]): abolished inhibition
O=C(O)c1ccc2nc(-c3ccc(OCC(COc4ccc(-c5nc6ccc(C(=O)O)cc6[nH]5)cc4)(COc4ccc(-c5nc6ccc(C(=O)O)cc6[nH]5)cc4)COc4ccc(-c5nc6ccc(C(=O)O)cc6[nH]5)cc4)cc3)[nH]c2c1 [Compound 31]	1.1 ± 0.3 µM			1.9 ± 0.5 µM	fold lower DfrB1 Ki than the best inhibitors (DfrB1 [1]): 2- to 12 fold; Hill coefficient (DfrB1 [1]): 1.1 ± 0.4
NC(=O)C1=CN([C@@H]2O[C@H](COP(=O)(O)OP(=O)(O)OC[C@H]3O[C@@H](n4cnc5c(N)ncnc54)[C@H](OP(=O)(O)O)[C@@H]3O)[C@@H](O)[C@H]2O)C=CC1 [NADPH]					Km (DfrB4; DfrB4 substrate KM): 2.8 ± 0.6 µM; Km (DfrB1 [3]): 1.6 ± 0.02 µM; Kd (apo-DfrB1): 2.5 µM
COc1cc(Cc2cnc(N)nc2N)cc(OC)c1OC [TMP, Trimethoprim, reference compound]	600 µM			550 µM	TMP resistance conferred by DfrB4 expression (E. coli expressing DfrB4): complete resistance
O=C(O)c1ccc2[nH]c(-c3ccc(OCc4ccccc4COc4ccc(-c5nc6cc(C(=O)O)ccc6[nH]5)cc4)cc3)nc2c1 [Compound 33]	7.4 ± 2.7 µM			11 ± 1.3 µM	Hill coefficient (DfrB1 [1]): 1.1 ± 0.1; fold change of DfrB1 Ki relative to 1 (DfrB1 [1]): 2 fold; mode of inhibition (Dixon plot) (DfrB1 [1]; varying NADPH, saturating DHF, with respect to NADPH binding): competitive; inhibition of hDfr (in words) (hDfr): no inhibition
O=C(O)c1ccc(OCCCCCCCCCCCCOc2ccc(C(=O)O)cc2)cc1 [Compound 15]		> 250 µM			
O=C(O)c1ccc2[nH]c(-c3ccc(OC/C=C/COc4ccc(-c5nc6cc(C(=O)O)ccc6[nH]5)cc4)cc3)nc2c1 [Compound 10]	2.8 ± 0.8 µM	90 ± 20 µM	> 400 µM		inhibition of hDfr (in words) (hDfr): did not inhibit
O=C(O)c1ccc(OCCCCCCOc2ccc(C(=O)O)cc2)cc1 [Compound 12]		> 500 µM			
O=C(O)c1ccc2[nH]c(-c3ccc(OCCC(O)COc4ccc(-c5nc6cc(C(=O)O)ccc6[nH]5)cc4)cc3)nc2c1 (stereo not shown) [Compound 3]	3.5 ± 1.7 µM	110 ± 10 µM	> 500 µM	3.9 ± 0.9 µM	inhibition of hDfr (in words) (hDfr): no inhibition

Source: PMC6648814 (ACS Omega, 2019)
